Bioassay records deposited in PubChem by several laboratories.
An excerpt weighted towards active compounds, which were near 1.7% of everything screened.
PLC-gamma1 inh = PLC-gamma1 enzyme inhibitors, primary screen, biochemical, fluorescence, purified enzyme | 1-phosphatidylinositol 4,5-bisphosphate phosphodiesterase gamma-1 (Homo sapiens), P19174 | fluorogenic substrate | inhibition, % at 12.2 µM | hit rate 0.84% among 370,000 | AID 720700, 2013; in the data active = inhibition above about 9.5%
Rpn11 block = Rpn11 (PSMD14) deubiquitinase inhibitors, primary screen, biochemical, fluorescence polarization, uHTS; 26S proteasome non-ATPase regulatory subunit 14 (Homo sapiens), O00487; human 26S proteasome, Ub4-pepOG fluorescence polarization; 20S core pre-blocked with epoxomicin; inhibition, % at 20 µM; hit rate 0.59% among 360,000;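 active = inhibition at 20 µM, scaled to each plate's controls, above about 33%, limit read from the data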
Target sequence (O00487 whole entry, looked up): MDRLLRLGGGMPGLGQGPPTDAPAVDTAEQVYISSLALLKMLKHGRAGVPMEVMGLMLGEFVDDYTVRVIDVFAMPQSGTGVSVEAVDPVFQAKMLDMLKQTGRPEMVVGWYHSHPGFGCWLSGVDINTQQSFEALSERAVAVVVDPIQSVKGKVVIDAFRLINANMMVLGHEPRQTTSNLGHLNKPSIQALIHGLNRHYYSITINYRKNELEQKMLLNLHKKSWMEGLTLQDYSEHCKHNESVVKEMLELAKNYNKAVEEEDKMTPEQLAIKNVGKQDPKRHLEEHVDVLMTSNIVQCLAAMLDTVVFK
UCH37 inh = inhibitors of human UCH37 deubiquitinase, primary screen, biochemical, Ub-AMC cleavage, fluorescence; Ubiquitin carboxyl-terminal hydrolase isozyme L5 (Homo sapiens), Q9Y5K5; inhibition, % (test concentration not listed); purified proteasome/UCH37; AID 588478, 2011; hit rate 0.33% among 330,000;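 active = mean inhibition over replicate wells above about 20%, limit read from the data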;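 note: 0% = compound-free wells with enzyme and 100% = wells lacking proteasome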
Target sequence (Q9Y5K5 whole entry, looked up): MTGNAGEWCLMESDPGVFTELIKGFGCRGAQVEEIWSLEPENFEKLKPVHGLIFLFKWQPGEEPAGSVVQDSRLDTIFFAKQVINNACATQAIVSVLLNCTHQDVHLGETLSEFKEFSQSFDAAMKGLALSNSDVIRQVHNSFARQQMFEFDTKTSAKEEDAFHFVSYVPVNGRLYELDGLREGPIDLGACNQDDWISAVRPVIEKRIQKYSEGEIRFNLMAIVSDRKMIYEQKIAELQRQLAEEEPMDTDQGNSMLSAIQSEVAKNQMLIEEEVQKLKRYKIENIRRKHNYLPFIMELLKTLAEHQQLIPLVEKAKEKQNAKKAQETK
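Material: human UCH37 enzyme supplied as purified proteasome complex / Amount: 0.15 nM proteasome as dispensed / Buffer or medium: pH 7.4 Tris-HCl (50 mM) with ovalbumin, ATP-MgCl2, DTT / Times: preincubation 30 min, reaction 25 min, room temperature / Technique: AMC fluorescence from Ub-AMC cleavage, excitation 355 nm, emission 460 nm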
PLC-beta3 inh = human PLC-beta3 inhibitors, primary screen, biochemical, fluorescence. 1-phosphatidylinositol 4,5-bisphosphate phosphodiesterase beta-3 (Homo sapiens), Q01970. Purified PLC-beta3, fluorogenic substrate. inhibition, % at 12.2 µM. hit rate 0.18% among 370,000. AID 720704, 2013; in the data active = inhibition above about 11%;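 note: 0% = median of compound wells on plate and 100% = full blocker control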
Rpn11 inh conf = Rpn11 (PSMD14) deubiquitinase inhibitors, confirmation, biochemical, fluorescence polarization, single concentration. shares compounds with Rpn11 block. purified human 26S proteasome, Ub4-pepOG fluorescence polarization; proteasome pretreated with epoxomicin. inhibition, % at 20 µM. hit rate 29% among 1,900. AID 602318, 2012
MMP-2 inh = MMP-2 enzyme inhibition, confirmation, counter-screen for RPN11 inhibitor project, biochemical, fluorescence, single concentration. hit rate 4% among 1,900. shares compounds with Rpn11 block. recombinant MMP-2, FRET peptide cleavage fluorescence. inhibition, % at 20 µM;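 note: human MMP-2 activated beforehand with APMA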
Thrombin inh = bovine thrombin protease inhibition, confirmation, counter-screen for Rpn11 inhibitor project, biochemical, fluorescence polarization, single concentration. bovine thrombin cleavage of Ub4-pepOG. hit rate 13% among 1,900. shares compounds with Rpn11 block. inhibition, % at 20 µM. AID 602333, 2012;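 active = mean inhibition at least 40% at 20 µM, or signal 3 deviations below plate average, so some actives read negative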;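 note: plate controls were thrombin with DMSO for no effect and buffer wells lacking thrombin for full effect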
* hit, by the source's call; i = inactive; nt = not tested or not shown. Cut-off read from the data, not from the text of the source, unless noted: active = inhibition above about 40%; inactive = the rest.

SMILES | PLC-gamma1 inh | Rpn11 block | UCH37 inh | PLC-beta3 inh | Rpn11 inh conf | MMP-2 inh | Thrombin inh
O=c1[nH]c(CN2CCN(c3ccccc3)CC2)nc2scc(-c3ccccc3)c12 | -13.9 | 41.2* | 0.6 | -19.5 | 14.1 | 9.3 | -5.2
CCCn1c(SC/C(O)=C(\C#N)c2nc3ccccc3[nH]2)n[nH]c1=O | -23.7 | 38.6* | 3.2 | -22.9 | 33.5 | -9.7 | 29.6
Cc1cc(/C=C2\SC(=S)NC2=O)c(C)n1C | -6.9 | 130.0* | 15.1 | -22.8 | 121.4* | 35.0 | 91.5*
CCOC(=O)C(=NNc1ccc(Cl)cc1)c1csc(Nc2ccccc2)n1 | nt | nt | 2.0 | nt | nt | nt | nt
O=C(NN=Cc1cccnc1)c1cc(Br)ccc1O | nt | nt | 5.6 | nt | nt | nt | nt
CCOC(=O)N1CCN(C(=O)c2ccc(N(Cc3ccc(Cl)cc3)S(C)(=O)=O)cc2)CC1 | 1.1 | -0.3 | 1.6 | -2.7 | nt | nt | nt
CCC1CCCCN1CCCn1c(=S)[nH]c2ccccc2c1=O (stereo not drawn) | 0.8 | 72.5* | 1.5 | -0.8 | -1.8 | -5.5 | -8.6
Cc1cc(Br)ccc1SCC(=O)OC/C(O)=C(\C#N)c1nc2ccccc2[nH]1 | -14.2 | 46.2* | nt | -15.7 | 18.1 | -44.2 | 0.0
NS(=O)(=O)c1cccc(C(=O)NC2CCSc3ccccc32)c1 (stereo not drawn) | 2.2 | -3.6 | 3.0 | -8.1 | nt | nt | nt
CC(C)C(=O)c1ccc(O)c(O)c1 | 4.6 | -4.8 | 5.9 | -1.3 | nt | nt | nt
CCOC(=O)C1=C(N)n2c(sc(=Cc3ccco3)c2=O)=C(C(=O)OC(C)C)C1c1ccco1 (stereo not drawn) | nt | nt | 8.8 | nt | nt | nt | nt
CSc1ccc(NC(=O)CSc2nc3[nH]c(=O)cc(O)c3s2)cc1 | -8.3 | 40.0* | 5.8 | -17.6 | 41.8* | 31.5 | 17.6
CC(=NNC(=O)c1cccc(S(=O)(=O)N2CCOCC2)c1)c1ccco1 | nt | nt | 6.7 | nt | nt | nt | nt
COc1ccc(NC(=O)/C(C#N)=C/c2ccc(Br)o2)cc1 | 2.7 | -16.2 | 4.0 | -0.3 | nt | nt | nt
COc1ccc(CCNC(=O)CSc2ccccn2)cc1 | 0.2 | -3.9 | -2.2 | -4.4 | nt | nt | nt
CC(=NNC(=O)c1ccccc1F)c1cccc(NC(=O)c2ccc(C)cc2)c1 | nt | nt | 3.7 | nt | nt | nt | nt
CC(=Nc1ccc(C)cc1C)c1sc2ccccc2c1O | -81.8 | 38.3* | 2.9 | -135.0 | 24.8 | 10.1 | 2.3
COc1ccc(C(=O)C(C#N)=NNc2cccc([N+](=O)[O-])c2)cc1 | nt | nt | 7.5 | nt | nt | nt | nt
O=[N+]([O-])c1ccc(/C=N/Nc2ccccn2)cc1 | -6.8 | 41.8* | nt | -13.2 | 18.9 | -34.6 | -2.9
O=C1CCCC[C@@H](O)[C@H](O)C[C@H](c2ccccc2)O1 | -0.9 | nt | nt | -0.7 | nt | nt | nt
NS(=O)(=O)c1ccc(NC(=O)c2ccc(-c3ccccc3)cc2)cc1 | 5.6 | 100.8* | 4.4 | -1.8 | 119.2* | 13.5 | 17.5
O=C(Cc1cccs1)N(Cc1cccs1)C1(C(=O)NC2CCCC2)CCCCC1 | 3.2 | 135.8* | -1.5 | -0.5 | 2.1 | -5.8 | 5.5
CCOC(=O)Cc1csc(NC(=O)c2ccc(Cl)nc2)n1 | -9.4 | 36.2* | 1.1 | -12.6 | 20.7 | -33.0 | -1.4
CS(=O)(=O)c1cccc(C(=O)NC(c2ccccc2)c2ccccc2)c1 | -0.2 | -0.3 | 3.0 | -0.8 | nt | nt | nt
O=C(NN=Cc1ccc(OC(=O)c2cccc(Br)c2)cc1)c1cccnc1 | nt | nt | 2.6 | nt | nt | nt | nt
SMILES | PLC-gamma1 inh | Rpn11 block | UCH37 inh | PLC-beta3 inh | Rpn11 inh conf | MMP-2 inh | Thrombin inh
CC(=O)c1cccc(S(=O)(=O)N2CCN(c3nc4cc(C)cc(C)c4cc3C#N)CC2)c1 | -8.5 | 42.8* | -36.0 | -7.5 | 0.5 | -21.3 | -11.4
Cc1cc2nc(CS)[nH]c2cc1C | -78.9 | 49.9* | -13.1 | -108.6 | 52.5* | 13.9 | 0.9
COc1cc(C=NNC(=O)C[n+]2ccccc2)cc(OC)c1OC | nt | nt | 3.9 | nt | nt | nt | nt
CC1(C)CC(=NNC(=S)Nc2ccccc2F)c2cc(O)ccc2O1 | nt | nt | -41.3 | nt | nt | nt | nt
COCCn1cc(C(=O)c2cc(Br)ccc2O)cc(C#N)c1=O | 0.5 | 94.0* | 5.7 | -1.5 | 7.8 | 21.3 | 3.9
N#C/C(=C(/O)COC(=O)CSc1ccc2ccccc2c1)c1nc2ccccc2[nH]1 | -14.8 | 43.4* | 0.0 | -14.1 | 30.9 | -48.0 | 24.7
Cc1nc(C)c(C(=O)N/N=C/c2cc(Br)ccc2O)s1 | -9.7 | 47.1* | nt | -27.2 | 5.3 | -33.8 | 9.9
CCc1n[nH]c(=S)n1N=Cc1cc(Br)c(OC)cc1OC | nt | nt | 7.8 | nt | nt | nt | nt
Cn1c(N)c(C(=O)COC(=O)c2cc(C3CC3)nc3ccccc23)c(=O)n(Cc2ccccc2)c1=O | -6.8 | 41.3* | 4.8 | -17.3 | 28.9 | -14.6 | 6.3
O=[N+]([O-])c1ccc(N2CCCCC2)s1 | -0.8 | 54.2* | 20.2* | -0.1 | 43.8* | 6.2 | 35.1
COc1ccc(N2CCN(Cc3nc4scc(-c5cccs5)c4c(=O)[nH]3)CC2)cc1 | -2.8 | 57.6* | 0.4 | -9.3 | 7.7 | 16.6 | -10.8
O=C1C(=Cc2cn(-c3ccccc3)nc2-c2ccc(OCc3ccccc3)cc2)SC(=S)N1CCS(=O)(=O)O | -7.7 | 97.9* | nt | -21.5 | 90.3* | 29.1 | 134.2*
CC(N=C1CC(C)(C)CC(=O)/C1=C(\O)CCCN1C(=O)c2ccccc2C1=O)C(=O)O (stereo not drawn) | nt | nt | 1.5 | nt | nt | nt | nt
CSc1ccc(C=NNC(=O)CN2CCN(Cc3ccccc3Cl)CC2)cc1 | nt | nt | -9.2 | nt | nt | nt | nt
CCN1CCN(Cc2ccc(NC(=O)c3cc(NC(=O)c4cncc(-c5ccc(C#N)cc5)c4)cc(OC)c3)cc2C(F)(F)F)CC1 | -16.2 | 63.8* | 2.4 | -27.1 | 55.9* | -43.5 | 60.1*
CC(SCc1ccc(C(=O)O)o1)c1ccc(C(=O)O)o1 (stereo not drawn) | -0.5 | 143.2* | 1.0 | 1.0 | -8.0 | -30.4 | -8.0
NC(=O)NN=C1c2ccccc2-c2c(C(N)=O)cccc21 | nt | nt | 9.4 | nt | nt | nt | nt
Nc1nc2ccccc2n1C(=O)c1ccco1 | 4.2 | 48.2* | nt | -2.6 | -4.7 | -36.7 | -13.9
Cc1ccc(C=NNC(=O)CNC(=O)c2ccc(S(=O)(=O)N(C)C)cc2)o1 | nt | nt | 4.7 | nt | nt | nt | nt
Cc1ccc(NC(=O)CSc2nc3[nH]ncc3c(=O)[nH]2)cc1Cl | 0.2 | 51.2* | 3.5 | -0.2 | -9.2 | -21.9 | -9.6
